In ChEMBL document CHEMBL3091338, “Secoemestrin D, a cytotoxic epitetrathiodioxopiperizine, and emericellenes A-E, five sesterterpenoids from Emericella sp. AST0036, a fungal endophyte of Astragalus lentiginosus1” (J Nat Prod, 2013):
Active and inactive are the calls of the source. The calls are words filed in the database; no cut-off is given here.

Key:
[1] = Cytotoxicity against human CHP100 cells after 72 hrs by Alamar Blue assay; format: functional, cell-based; conditions: CHP100, 72 h
Outline: (§1)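 In vitro cytotoxicity was read by the colorimetric resazurin (AlamarBlue) assay of cell viability. The panel covered human non-small cell lung NCI-H460, CNS glioma SF-268, breast MCF-7, metastatic breast adenocarcinoma MDA-MB-231, metastatic prostate adenocarcinoma PC-3M and neuroblastoma CHP-100 cancer lines, plus normal human lung fibroblast WI-38 cells.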

[2] = tested on: MDA-MB-231; assay: Cytotoxicity against human MDA-MB-231 cells after 72 hrs by Alamar Blue assay; format: functional, cell-based; outline: as §1
[3] = Cytotoxicity against human PC3M cells after 72 hrs by Alamar Blue assay; format: functional, cell-based, PC-3M
Outline: (§2)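 Resazurin-based colorimetric cell viability read-out on human cancer cells (MCF-7 breast; PC-3M metastatic prostate adenocarcinoma), run in vitro in a panel that also included normal human lung fibroblast WI-38 cells.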

[4] = tested on: SF-268; assay: Cytotoxicity against human SF268 cells after 72 hrs by Alamar Blue assay; format: functional, cell-based; outline: as §1
[5] = tested on: NCI-H460; assay: Cytotoxicity against human NCI-H460 cells after 72 hrs by Alamar Blue assay; format: functional, cell-based; outline: as §1
[6] = Cytotoxicity against human WI38 cells up to 5 uM after 72 hrs by Alamar Blue assay; format: cell-based; conditions: wi-38, 72 h; outline: as §1
[7] = tested on: CHP100; assay: Cytotoxicity against human CHP100 cells up to 5 uM after 72 hrs by Alamar Blue assay; format: functional, cell-based; outline: as §1
[8] = tested on: MDA-MB-231; assay: Cytotoxicity against human MDA-MB-231 cells up to 5 uM after 72 hrs by Alamar Blue assay; format: functional, cell-based; outline: as §1
[9] = tested on: PC-3M; assay: Cytotoxicity against human PC3M cells up to 5 uM after 72 hrs by Alamar Blue assay; format: functional, cell-based; outline: as §1
[10] = tested on: MCF7; assay: Cytotoxicity against human MCF7 cells up to 5 uM after 72 hrs by Alamar Blue assay; format: functional, cell-based; outline: as §1
[11] = tested on: SF-268; assay: Cytotoxicity against human SF268 cells up to 5 uM after 72 hrs by Alamar Blue assay; format: functional, cell-based; outline: as §1
[12] = tested on: NCI-H460; assay: Cytotoxicity against human NCI-H460 cells up to 5 uM after 72 hrs by Alamar Blue assay; format: functional, cell-based; outline: as §1
[13] = Cytotoxicity against human WI38 cells after 72 hrs by Alamar Blue assay; format: cell-based; conditions: WI-38, 72 h; outline: as §1
[14] = tested on: MCF7; assay: Cytotoxicity against human MCF7 cells after 72 hrs by Alamar Blue assay; format: functional, cell-based; outline: as §2

Row | Structure (SMILES) | Activity [6] | Activity [7] | Activity [8] | Activity [9] | Activity [10] | Activity [11] | Activity [12] | further results
1 | COc1cccc2c1C(=O)c1c(O)c3c(c(O)c1C2=O)C[C@@](O)(C(=O)CO)C[C@@H]3O[C@H]1C[C@H](N)[C@H](O)[C@H](C)O1 [DOXORUBICIN] | – | – | – | – | – | – | – | IC50 [1]: 790 nM; IC50 ([2]; Homo sapiens, MDA-MB-231, 72 h): 680 nM; IC50 ([3]; Homo sapiens, PC-3M, 72 h): 270 nM; IC50 ([4]; Homo sapiens, SF-268, 72 h): 310 nM; IC50 ([5]; Homo sapiens, NCI-H460, 72 h): 50 nM
2 | CC(C)=CCC[C@@]1(C(=O)O)[C@H]2C/C=C(\C)CC/C=C(\C)CC[C@H]1[C@@H](C=O)CC2 | Non-toxic | inactive | inactive | inactive | inactive | inactive | inactive | –
3 | CC(C)=CCc1ccc2c(c1O)C(=O)c1c(O)cc(C)c3c1C(O2)C(C(C)(C)O)CO3 (stereo unspecified) | Non-toxic | inactive | inactive | inactive | inactive | inactive | inactive | –
4 | CC(C)=CCC[C@@]1(C(=O)O)[C@H]2C/C=C(\C)CC/C=C(\C)CC[C@H]1[C@H](C=O)CC2 | Non-toxic | inactive | inactive | inactive | inactive | inactive | inactive | –
5 | CC(C)=CCC[C@@]1(C(=O)O)[C@@H]2CC=C(CO)[C@@H]1CC/C(C)=C/CC/C(C)=C/C2 | Non-toxic | inactive | inactive | inactive | inactive | inactive | inactive | –
6 | CC(C)=CCC[C@@]1(C=O)[C@H]2C/C=C(\C)CC/C=C(\C)CC[C@H]1[C@@]1(CC2)CO1 | Non-toxic | inactive | inactive | inactive | inactive | inactive | inactive | –
7 | C=C(C)[C@H]1COc2c(C)cc3oc4ccc(CC=C(C)C)c(O)c4c(=O)c3c2[C@H]1O (relative stereo) | Non-toxic | inactive | inactive | inactive | inactive | inactive | inactive | –
8 | COc1ccc(C(=O)O[C@H]2C=COC=C3C[C@]45SSSS[C@](Cc6ccc(O)cc6)(C(=O)N4[C@@H]32)N(C)C5=O)cc1O | – | – | – | – | – | – | – | IC50 [13]: 240 nM; IC50 [1]: 100 nM; IC50 ([2]; Homo sapiens, MDA-MB-231, 72 h): 60 nM; IC50 ([3]; Homo sapiens, PC-3M, 72 h): 170 nM; IC50 ([14]; Homo sapiens, MCF7, 72 h): 140 nM; IC50 ([4]; Homo sapiens, SF-268, 72 h): 60 nM; IC50 ([5]; Homo sapiens, NCI-H460, 72 h): 150 nM
9 | CC(C)=CCC[C@@]1(C(=O)O)[C@H]2C/C=C(\C)CC/C=C(\C)CC[C@H]1[C@@]1(CC2)CO1 | Non-toxic | inactive | inactive | inactive | inactive | inactive | inactive | –
10 | COc1cc2c(c3oc4cccc(O)c4c(=O)c13)[C@@H]1C=CO[C@@H]1O2 [STERIGMATOCYSTIN] | – | – | – | – | – | – | – | IC50 ([2]; mda-mb-231): 2750 nM; IC50 ([3]; pc-3m): 3230 nM; IC50 ([14]; mcf7): 3630 nM; IC50 ([4]; sf-268): 2960 nM; IC50 ([5]; nci-h460): 3410 nM
